Each structure is given as a SMILES string. Where two headings read alike, the source gives them in different places.

Results on eleven molecules are retold here after publication PMC3205972 (Journal of medicinal chemistry, 2009).

One series concerns healthy mice. Put plainly: Chronic maximal tolerated dose in healthy mice. Type of series: in vivo, mouse. The conditions noted are these: i.v. 5, 10, 20, 40 and 80 mg/kg once a day during 5 consecutive days; 28 days.
Series [1] relates to U373 GBM cells. Put plainly: Flow cytometry, annexin V / propidium iodide staining. It counts as cell-based, human. The following applies: 72 hrs. In general terms: A flow cytometer gives signals particle by particle.
The test system of series [2] is A549 NSCLC cells. Put plainly: Quantitative videomicroscopy: cell growth. It counts as cell-based, human. The following applies: 5 μM, 72 h.
In series [3] the test system is U373 GBM cells. Put plainly: Actin cytoskeleton organization by computer-assisted fluorescence microscopy. Type of series: cell-based, human. The conditions noted are these: 5 μM for 6 hrs.
The test system of series [4] is Normal Cell Lines (Wi38, WS1, NHDF). Put plainly: MTT colorimetric assay, mean over three normal cell lines. Type of series: cell-based. The conditions noted are these: read-out: IC50 In Vitro Growth Inhibitory Values, Normal Cell Lines, Mean ± SEM. (Tetrazolium dyes change colour on reduction, which living cells bring about.)
A further series deals with CYP3A4. The following applies: cited from earlier work.
The subject of series [5] is A549 NSCLC cells. Put plainly: Soft-agar colony formation, anchorage-independent culture. Type of series: cell-based, human. The following applies: between 0.5 (p < 0.05) and 5 (p < 0.01) μM, 38 days.
In series [6] the test system is cancer versus normal cell lines. Put plainly: In vitro therapeutic ratio, cancer versus normal cell lines. It counts as cell-based. A digest of the protocol: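 MTT colorimetric growth assay on human cancer and normal cell lines. Cells were plated for 24 h at 10,000 to 40,000 cells/mL, depending on cell type, then cultured 72 h with or without test compound. Formazan from mitochondrial MTT reduction was read at 570 nm (reference 630 nm), in sextuplicate. The ratio compares MTT growth-inhibitory IC50 between normal and cancer cells.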

Series [7] concerns U373 GBM cells. Put plainly: Quantitative videomicroscopy: cell growth. Type of series: cell-based, human. The following applies: 5 μM, 72 h.
A further series deals with SKMEL-28 melanoma cells. Put plainly: MTT colorimetric assay, in vitro growth inhibition. Type of series: cell-based, human.
For series [8], the system named is A549 non-small-cell-lung cancer (NSCLC) cells. Put plainly: MTT colorimetric assay, in vitro growth inhibition. It counts as cell-based, human.
The subject of the next series is B16F10 melanoma cells. Put plainly: MTT colorimetric assay, in vitro growth inhibition. It counts as cell-based, mouse.
The subject of series [9] is U373 glioblastoma (GBM) cells. Put plainly: MTT colorimetric assay, in vitro growth inhibition. It counts as cell-based, human. The conditions noted are these: 72 h.
In series [10] the test system is OE21 esophageal cancer cells. Put plainly: MTT colorimetric assay, in vitro growth inhibition. It counts as cell-based, human.
In series [11] the test system is Hs683 anaplastic oligodendroglioma cells. Put plainly: MTT colorimetric assay, in vitro growth inhibition. Type of series: cell-based, human.
Series [12] concerns Cancer Cell Lines (A549, OE21, Hs683, U373, SKMEL, B16F10). Put plainly: MTT colorimetric assay, mean over six cancer cell lines. Type of series: cell-based. The following applies: read-out: IC50 In Vitro Growth Inhibitory Values, Cancer Cell Lines, Mean ± SEM.
Series [13] concerns MCF-7 breast cancer cells. Put plainly: Flow cytometry, annexin V / propidium iodide staining. It counts as cell-based, human. The following applies: 1 μM for 72 hrs, positive control.
In series [14] the test system is glioma cells, which display resistance to proapoptotic stimuli. The conditions noted are these: 1 μM; cited from earlier work.
Where [15] appears, read: read-out: In Vitro IC50 Growth Inhibitory Values, SKMEL, MTT, 72 h, concentrations of up to 10 μM.
[16] abbreviates: read-out: In Vitro IC50 Growth Inhibitory Values, A549, MTT, 72 h, concentrations of up to 10 μM.
Where [17] appears, read: read-out: In Vitro IC50 Growth Inhibitory Values, B16F10, MTT, 72 h, concentrations of up to 10 μM.
The mark [18] stands for this setting: read-out: In Vitro IC50 Growth Inhibitory Values, U373, MTT, concentrations of up to 10 μM.
Setting [19] is: read-out: In Vitro IC50 Growth Inhibitory Values, OE21, MTT, 72 h, concentrations of up to 10 μM.
[20] abbreviates: read-out: In Vitro IC50 Growth Inhibitory Values, Hs683, MTT, 72 h, concentrations of up to 10 μM.

A word on the IC50: it is the concentration at which inhibition is half-maximal. In the case of `O[C@H]1[C@H]2c3cc4c(cc3CN3CCC(=C[C@@H]1O)[C@H]23)OCO4` [compound 1, (1S,2S,12bS,12cS)-1,2-Diol,2,4,5,7,12b,12c-hexahydro-1H-[1,3]dioxolo[4,5-j]pyrrolo[3,2,1-de]phenanthridine], the “toxicity (body weight, death)” value in the series with healthy mice is “no gross toxicity”. Besides, the “pro-apoptotic effects (AV+ cells)” value with U373 GBM cells [1] (5 μM or 50 μM) is “did not induce pro-apoptotic effects”. Besides, the “non-apoptotic cell death (AV-/PI+ cells)” value in the series on U373 GBM cells [1] (50 μM) is on record as “induced non-apoptotic cell death”. The “in vitro growth inhibitory activity based on global growth rate (GGR)” value in the series on A549 NSCLC cells [2] and with U373 GBM cells [7] was “marked in vitro growth inhibitory activity” each time. Besides, the “levels of polymerized actin” value in the series with U373 GBM cells [3] is reported as “markedly increased the levels of polymerized actin”. Further, the IC50 in series [4] is over 100 µM. In the series on CYP3A4, the CYP3A4 inhibitory activity entry was “no CYP3A4 inhibitory activity”. In addition, the “colony formation on soft agar” value in the series with A549 NSCLC cells [5] was “significantly impairs colony formation”. In addition, the Therapeutic ratio in series [6] (MTT IC50) was over 15; in [6] (MTT IC50, listed as Lycorine) it was “at least 15”; in series [6] (MTT IC50, listed as lycorine), 15.

For `CC(=O)O[C@H]1[C@H]2c3cc4c(cc3CN3CCC(=C[C@@H]1OC(C)=O)[C@H]23)OCO4` [compound 3, (1S,2S,12bS,12cS)-1,2-Diol-2,4,5,7,12b,12c-hexahydro-1H-[1,3]dioxolo[4,5-j]pyrrolo[3,2,1-de]phenanthridine-1,2-diacetate], in the series on SKMEL-28 melanoma cells (setting [15]), the IC50 is over 10 µM.

Consider `CC(=O)O[C@H]1C=C2CCN3Cc4cc5c(cc4[C@H]([C@@H]1O)[C@@H]23)OCO5` [compound 5, (1S,2S,12bS,12cS)-1,2-Diol-2,4,5,7,12b,12c-hexahydro-1H-[1,3]dioxolo[4,5-j]pyrrolo[3,2,1-de]phenanthridine-2-acetate], for which the IC50 in series [8] (Homo sapiens, A549, 72 h, read-out: IC50 In Vitro Growth Inhibitory Values) is 47.6 ± 2.3 µM; in the series on B16F10 melanoma cells (Mus musculus, B16-F10, 72 h, read-out: IC50 In Vitro Growth Inhibitory Values) it was 37.1 ± 2.8 µM; in series [9] (Homo sapiens, U373 MG, read-out: IC50 In Vitro Growth Inhibitory Values), 63.1 ± 4.1 µM; in [10] (Homo sapiens, OE21, 72 h, read-out: IC50 In Vitro Growth Inhibitory Values), 77.4 ± 3.1 µM; in series [11] (Homo sapiens, Hs 683, 72 h, read-out: IC50 In Vitro Growth Inhibitory Values), 43 ± 2 µM; in series [4] it was over 96.2 µM. The 50% inhibitory concentration (IC50) in [12] was 59.3 ± 8.2 µM. In series [6] (MTT IC50), the Therapeutic ratio is listed as over 2.

In the case of `O[C@H]1[C@H]2c3cc4c(cc3CN3CCC(=C[C@@H]1Cl)[C@H]23)OCO4` [compound 6, (1S,2S,12bS,12cS)-1-ol-2-Chloro-2,4,5,7,12b,12c-hexahydro-1H-[1,3]Dioxolo[4,5-j]pyrrolo[3,2,1-de]phenanthridine], the IC50 in [4] is over 72.7 µM. In addition, the Therapeutic ratio in [6] (MTT IC50) is over 11.

Consider `CC(=O)O[C@H]1[C@H]2c3cc4c(cc3CN3CC[C@H](C[C@@H]1OC(C)=O)[C@H]23)OCO4` [compound 9, (1S,2S,3aR,12bS,12cR)-1,2-Diol-2,3,3a,4,5,7,12b,12c-octahydro-1H-[1,3]dioxolo[4,5-j]pyrrolo[3,2,1-de]phenanthridine diacetate], for which the IC50 (in series [8] (setting [16]); in the series on B16F10 melanoma cells (setting [17]); in [9] (setting [18]); in series [10] (setting [19]); in series [11] (setting [20]); in the series with SKMEL-28 melanoma cells (setting [15])) was over 10 µM throughout.

With `CC(=O)O[C@H]1[C@H]2c3cc4c(cc3CN3CC[C@@H](C[C@@H]1OC(C)=O)[C@H]23)OCO4` [compound 11, (1α,2β,12β)-1,2-Diol-9,10-[methylenebis(oxy)]-galanthan-diacetate], the IC50 (in [8] (setting [16]); in the series with B16F10 melanoma cells (setting [17]); in [9] (setting [18]); in [10] (setting [19]); in series [11] (setting [20]); with SKMEL-28 melanoma cells (setting [15])) was over 10 µM each time.

Regarding `C1=C2CCN3Cc4cc5c(cc4[C@H]([C@@H]4O[C@H]14)[C@@H]23)OCO5` [compound 14, (1α,2α)-3,12-didehydro-1,2-epoxy-9,10-[methylenebis(oxy)]-galanthan], the IC50 in [4] (mean of three normal cell lines) turned out to be 24.9 ± 8.2 µM; in [12] (mean of six cancer cell lines), 5.3 ± 1.2 µM. The Therapeutic ratio in series [6] (MTT IC50) is recorded as 5.

Consider `COc1cc2c(cc1O)[C@@H]1[C@H](O)[C@@H](O)C=C3CCN(C2)[C@H]31` [compound 18, (1S,2S,11bS,11cS)-1,2,10-triol-2,4,5,7,11b,11c-hexahydro-9-methoxy-1H-pyrrolo[3,2,1-de]phenanthridine], for which the 50% inhibitory concentration (IC50) came to 63.3 ± 7.3 µM in [4] and 9 ± 1.3 µM in series [12]. Also, in series [6] (MTT IC50), the Therapeutic ratio came to 7.

As to `c1cc2c3c(c1)-c1cc4c(cc1CN3CC2)OCO4` [compound 20, 4,5-dihydro-7H-[1,3]Dioxolo[4,5-j]pyrrolo[3,2,1-de]phenanthridine], the IC50 in series [12] was found to be 11.6 ± 3.4 µM; in the series with SKMEL-28 melanoma cells (Homo sapiens, SK-MEL-28, 72 h, read-out: IC50 In Vitro Growth Inhibitory Values) it was 20.9 ± 1.2 µM. For the same molecule, in series [6] (MTT IC50), the Therapeutic ratio was 2.

`COC1=C[C@@H]2CCN3Cc4cc5c(cc4[C@@H]([C@H]23)[C@@H]1O)OCO5` [compound 22, (1S,3aS,12bS,12cS)-1-ol-2-methoxy-3a,4,5,7,12b,12c-hexahydro-1H-[1,3]Dioxolo[4,5-j]pyrrolo[3,2,1-de]phenanthridine]: the IC50 in [4] is over 99.2 µM. For the same molecule, the Therapeutic ratio in series [6] (MTT IC50) was over 13.

On to `O=C1N[C@@H]2C(=C[C@H](O)[C@@H](O)[C@H]2O)c2cc3c(c(O)c21)OCO3` [narciclasine], for which the “pro-apoptotic effects (AV/PI staining)” value in series [13] is “induced significant pro-apoptotic effects”. Also, the CYP3A4 inhibitory activity result in the series on CYP3A4 is “does”. In series [14], the apoptosis induction entry is reported as “unable to induce apoptosis”.
